Reference: ChEMBL document CHEMBL1141283, “Benzaldehyde derivatives from Sarcodontia crocea” (2007)
Values after ≈ are worked out from the molar mass of the structure shown.

Columns and labels:
Assay type in all cases: functional
Bacillus subtilis = test: Antibacterial activity against Bacillus subtilis IMI347329 by microdilution method
Summary of the method: (§1)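 Broth microdilution with two-fold (×2) dilution series of compounds from 1.56 to 800 µg/mL, four replicates per concentration per test strain; MIC taken as the lowest concentration inhibiting growth. Nystatin (fungi) and chloramphenicol (bacteria) were run as positive controls over the same concentration range.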

Pseudomonas syringae = test: Antibacterial activity against Pseudomonas syringae IMI347448 by microdilution method
Summary of the method: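 Two-fold broth microdilution MIC, four replicates per concentration per strain, over 1.56 to 800 µg/mL. Chloramphenicol served as the antibacterial positive control across the same concentration range.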

Botrytis cinerea = test: Antifungal activity against Botrytis cinerea IMI160282 by microdilution method; summary of the method: as §1
Cladosporium herbarum = test: Antifungal activity against Cladosporium herbarum IMI300461 by microdilution method; summary of the method: as §1
Eurotium amstelodami = test: Antifungal activity against Eurotium amstelodami FC1021 by microdilution method; settings: Aspergillus amstelodami; summary of the method: as §1
Plenodomus lingam = test: Antifungal activity against Leptosphaeria maculans IMI266355 by microdilution method; summary of the method: as §1

Work on `O=C(N[C@H](CO)[C@H](O)c1ccc([N+](=O)[O-])cc1)C(Cl)Cl` [CHLORAMPHENICOL] yielded an MIC (Bacillus subtilis) of 6.25 µg/mL (≈ 19.3 µM) and an MIC (Pseudomonas syringae) of 3.13 µg/mL (≈ 9.69 µM).
Compound `O=Cc1ccc(-c2ccoc2)cc1` has an MIC (Botrytis cinerea) of 200 µg/mL (≈ 1160 µM), an MIC (Cladosporium herbarum) of 200 µg/mL (≈ 1160 µM) and an MIC (Eurotium amstelodami) of 100 µg/mL (≈ 581 µM). It also gave an MIC (Plenodomus lingam) of 200 µg/mL (≈ 1160 µM), an MIC (Bacillus subtilis) of 800 µg/mL (≈ 4650 µM) and an MIC (Pseudomonas syringae) of 200 µg/mL (≈ 1160 µM).
For NYSTATIN, the MIC (Botrytis cinerea) was 50 µg/mL, the MIC (Cladosporium herbarum) was 25 µg/mL and the MIC (Eurotium amstelodami) was 50 µg/mL. The MIC (Plenodomus lingam) was 100 µg/mL.
In the case of `O=Cc1ccc(C2COC(=O)C2)cc1` (stereo not drawn), the MIC (Botrytis cinerea) is reported as 200 µg/mL (≈ 1050 µM), the MIC (Cladosporium herbarum) is reported as 400 µg/mL (≈ 2100 µM) and the MIC (Eurotium amstelodami) is reported as 200 µg/mL (≈ 1050 µM). The MIC (Plenodomus lingam) was 400 µg/mL (≈ 2100 µM), the MIC (Bacillus subtilis) was > 800 µg/mL and the MIC (Pseudomonas syringae) was 400 µg/mL (≈ 2100 µM).
